Measured values taken from ChEMBL document CHEMBL4732250, “Investigations on substituted (2-aminothiazol-5-yl)(imidazo[1,2-a]pyridin-3-yl)methanones for the treatment of Alzheimer's disease” (Bioorg Med Chem, 2021).
Active and inactive are the calls of the source. The rule behind the calls is not given here.

Key:
Rattus norvegicus [1] = assay: Antialzheimer activity against AlCl3-induced Sprague-Dawley rat assessed as improved in spatial working memory at 50 mg/kg, po for 7 to 28 days by elevated plus maze test; type: functional, organism-based; conditions: time 7-28 day
[2] = Toxicity in AlCl3-induced Sprague-Dawley rat assessed as focal erosions in intestine at 50 mg/kg, po after 28 days by H and E staining based microscopic method; type: organism-based; conditions: in vivo, 672 h, time 28 day
Outline: (§1)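 Gastrointestinal damage in AlCl3-model rats, 28 days of oral dosing. Stomach and intestines were washed in cold PBS 0.01 M pH 7.4 and fixed 24 h in 10% neutral buffered formalin. After a 70% ethanol wash, haemorrhagic damage was measured by digital vernier caliper for the lesion index. HE-stained sections examined microscopically.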

Rattus norvegicus [3] = assay: Antiinflammatory activity in Sprague-Dawley rat chronic model of formalin-induced paw edema assessed as inhibition of rat paw edema at 50 mg/kg, po pre treated for 1 hr followed by formalin-stimulation and measured after 5 day by plethysmometeric method relative to control; type: functional; conditions: 120 h
Outline: (§2)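 Chronic paw edema. Oral pre-dose in 0.2% agar; after 1 h, 0.1 mL 2% formalin in saline injected into the left hind sub-plantar paw, repeated on 5 consecutive days. Paw volume by plethysmometer. % inhibition of edema size relative to disease control, days 1–5. n = 6, mean ± SEM, one-way ANOVA with Tukey's test.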

Rattus norvegicus [4] = assay: Antiinflammatory activity in Sprague-Dawley rat chronic model of formalin-induced paw edema assessed as inhibition of rat paw edema at 50 mg/kg, po pre treated for 1 hr followed by formalin-stimulation and measured after 3 days by plethysmometeric method relative to control; type: functional; conditions: 72 h, time 3 day; outline: as §2
Rattus norvegicus [5] = assay: Antialzheimer activity against AlCl3-induced Sprague-Dawley rat assessed as improved in learning memory by measuring suppression of CAR at 50 mg/kg, po for 7 to 28 days by pole test; type: functional, organism-based; conditions: time 7-28 day
Outline: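 Cook's pole-climbing apparatus used for conditioned avoidance response with foot shock, in acquisition and test sessions. Rats received oral dosing in 0.2% agar plus AlCl3 4.2 mg/kg i.p. daily for 28 days. CAR was recorded on days 7, 14, 21 and 28. n = 6 per group.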

Rattus norvegicus [6] = assay: Antialzheimer activity against AlCl3-induced Sprague-Dawley rat assessed as reduction in brain LPO activity at 50 mg/kg, po after 28 days by UV-VIS spectrophotometric method; type: functional, organism-based; conditions: time 28.0 day
Outline: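 Brain LPO as MDA by the TBA reaction. AlCl3 model: oral dosing in 0.2% agar for 28 days plus AlCl3 4.2 mg/kg i.p. daily. Day-29 brains were homogenized in HBSS pH 7.4 and the pellet resuspended. Reaction with SDS, acetic acid pH 3.5 and TBA at 95 °C for 1 h, then n-butanol:pyridine extraction. Read at 532 nm, extinction coefficient applied, per gram organ. n = 6.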

[7] = Toxicity in AlCl3-induced Sprague-Dawley rat assessed as reduction in HCT level at 50 mg/kg, po after 28 days by automated haematology analyser; type: organism-based; conditions: in vivo, 672 h, time 28 day
Outline: (§3)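 On day 29 of the AlCl3 model (28 days of oral dosing), blood was drawn from the retro-orbital sinus under isoflurane into heparinized tubes. Haemoglobin and haematocrit were measured on a haematology analyser.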

[8] = Toxicity in AlCl3-induced Sprague-Dawley rat assessed as reduction in HGB level at 50 mg/kg, po after 28 days by automated haematology analyser; type: organism-based; conditions: in vivo, 672 h, time 28 day; outline: as §3
Rattus norvegicus [9] = assay: Antialzheimer activity against AlCl3-induced Sprague-Dawley rat assessed as improved in working memory at 50 mg/kg, po for 7 to 28 days by Y maze test; type: functional, organism-based; conditions: time 7-28 day
Outline: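 Y-maze: rats trained for 5 consecutive days. Arm entries recorded; SAP = total entries minus two; % alteration = actual ÷ maximum alteration × 100. Assessed on days 7, 14, 21 and 28 of daily oral dosing in 0.2% agar plus AlCl3 4.2 mg/kg i.p. n = 6, two-way ANOVA with Tukey's test.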

Rattus norvegicus [10] = assay: Antiinflammatory activity in Sprague-Dawley rat chronic model of formalin-induced paw edema assessed as inhibition of rat paw edema at 50 mg/kg, po pre treated for 1 hr followed by formalin-stimulation and measured after 4 days by plethysmometeric method relative to control; type: functional; conditions: 96 h, time 4 day; outline: as §2
[11] = Toxicity in AlCl3-induced Sprague-Dawley rat assessed as intestine lesion at 50 mg/kg, po after 28 days by H and E staining based microscopic method; type: organism-based; conditions: in vivo, 672 h, time 28 day; outline: as §1
Rattus norvegicus [12] = assay: Antiinflammatory activity in Sprague-Dawley rat acute model of carrageenan-induced paw edema assessed as inhibition of rat paw edema at 50 mg/kg, po pre treated for 1 hr followed by carrageenan-stimulation and measured after 3 hrs by plethysmometeric method relative to control; type: functional; conditions: time 4 hrs
Outline: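 SD rats of either sex, 150–200 g, n = 6, dosed orally in 0.2% agar suspension. After 1 h, 0.1 mL 1% carrageenan in saline injected into the left hind sub-plantar paw. Paw volume measured by mercury plethysmometer before and 3 h after injection. % edema inhibition calculated. Mean ± SEM.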

[13] = Toxicity in AlCl3-induced Sprague-Dawley rat assessed as focal erosions in stomach at 50 mg/kg, po after 28 days by H and E staining based microscopic method; type: organism-based; conditions: in vivo, 672 h, time 28 day; outline: as §1
Rattus norvegicus [14] = assay: Antiinflammatory activity in Sprague-Dawley rat chronic model of formalin-induced paw edema assessed as inhibition of rat paw edema at 50 mg/kg, po pre treated for 1 hr followed by formalin-stimulation and measured after 1 day by plethysmometeric method relative to control; type: functional; conditions: 24 h; outline: as §2
[15] = Toxicity in AlCl3-induced Sprague-Dawley rat assessed as stomach lesion at 50 mg/kg, po after 28 days by H and E staining based microscopic method; type: organism-based; conditions: in vivo, 672 h, time 28 day; outline: as §1
Rattus norvegicus [16] = assay: Antialzheimer activity against AlCl3-induced Sprague-Dawley rat assessed as reduction in hippocampal neuronal degeneration at 50 mg/kg, po after 28 days by H and E staining based microscopic method; type: functional, organism-based; conditions: time 28.0 day
Outline: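 Hippocampal neuronal degeneration. After 28 days of oral dosing in 0.2% agar with daily AlCl3 4.2 mg/kg i.p., brain sections were HE-stained and hippocampal regions examined at 100X.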

Rattus norvegicus [17] = assay: Antialzheimer activity against AlCl3-induced Sprague-Dawley rat assessed as change in brain SODactivity at 50 mg/kg, po after 28 days; type: functional, organism-based; conditions: time 28.0 day
Outline: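 Brain SOD activity. Rats were dosed orally for 28 days in 0.2% agar suspension, each followed by AlCl3 4.2 mg/kg i.p. Brains were taken on day 29, washed in saline and homogenized in chilled 50 mM Tris pH 8.2. Triton X-100 treatment at 4 °C, 30 min, then centrifugation. Pyrogallol was added and A420 read at 0 and 9 min, per gram fresh tissue. n = 6.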

[18] = Toxicity in AlCl3-induced Sprague-Dawley rat assessed as reduction in serum albumin level at 50 mg/kg, po after 28 days by automated analyser; type: organism-based; conditions: in vivo, 672 h, time 28 day
Outline: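 Under isoflurane, retro-orbital blood was collected into non-heparinized tubes after the 28-day AlCl3 model with oral dosing. Serum % albumin and total protein were measured on an automated clinical chemistry analyser.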

Rattus norvegicus [19] = assay: Antialzheimer activity against AlCl3-induced Sprague-Dawley rat assessed as reduction in plaque formation in the cortex region at 50 mg/kg, po after 28 days by congo red staining based microscopic method; type: functional, organism-based; conditions: time 28.0 day
Outline: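 Cortical amyloid plaques in Congo red-stained brain sections viewed at 100X. Rats had 28 days of oral dosing in 0.2% agar plus AlCl3 4.2 mg/kg i.p.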

Rattus norvegicus [20] = assay: Antiinflammatory activity in Sprague-Dawley rat chronic model of formalin-induced paw edema assessed as inhibition of rat paw edema at 50 mg/kg, po pre treated for 1 hr followed by formalin-stimulation and measured after 2 days by plethysmometeric method relative to control; type: functional; conditions: 48 h, time 2 day; outline: as §2
Rattus norvegicus [21] = assay: Antiinflammatory activity in Sprague-Dawley rat chronic model of formalin-induced paw edema assessed as inhibition of rat paw edema at 40 mg/kg, po pre treated for 1 hr followed by formalin-stimulation and measured after 4 days by plethysmometeric method relative to control; type: functional; conditions: 96 h, time 4 day; outline: as §2
Rattus norvegicus [22] = assay: Antiinflammatory activity in Sprague-Dawley rat chronic model of formalin-induced paw edema assessed as inhibition of rat paw edema at 40 mg/kg, po pre treated for 1 hr followed by formalin-stimulation and measured after 1 day by plethysmometeric method relative to control; type: functional; conditions: 24 h; outline: as §2
Rattus norvegicus [23] = assay: Antiinflammatory activity in Sprague-Dawley rat chronic model of formalin-induced paw edema assessed as inhibition of rat paw edema at 40 mg/kg, po pre treated for 1 hr followed by formalin-stimulation and measured after 5 days by plethysmometeric method relative to control; type: functional; conditions: 120 h, time 5 day; outline: as §2
Rattus norvegicus [24] = assay: Antiinflammatory activity in Sprague-Dawley rat chronic model of formalin-induced paw edema assessed as inhibition of rat paw edema at 40 mg/kg, po pre treated for 1 hr followed by formalin-stimulation and measured after 2 days by plethysmometeric method relative to control; type: functional; conditions: 48 h, time 2 day; outline: as §2
Rattus norvegicus [25] = assay: Antiinflammatory activity in Sprague-Dawley rat chronic model of formalin-induced paw edema assessed as inhibition of rat paw edema at 40 mg/kg, po pre treated for 1 hr followed by formalin-stimulation and measured after 3 days by plethysmometeric method relative to control; type: functional; conditions: 72 h, time 3 day; outline: as §2

Cc1ccn2c(C(=O)c3sc(N)nc3N(C)C)cnc2c1
Activity (Rattus norvegicus [1]): Active | Activity [2]: Non-Toxic | inhibition in vivo at 50 mg/kg (Rattus norvegicus [3]): 63% | inhibition in vivo at 50 mg/kg (Rattus norvegicus [4]): 65% | Activity (Rattus norvegicus [5]): Active | Activity (Rattus norvegicus [6]): Active | Activity [7]: Non-Toxic | Activity [8]: Non-Toxic | Activity (Rattus norvegicus [9]): Active | inhibition in vivo at 50 mg/kg (Rattus norvegicus [10]): 60% | Activity [11]: Non-Toxic | inhibition in vivo at 50 mg/kg (Rattus norvegicus [12]): 85% | Activity [13]: Non-Toxic | inhibition in vivo at 50 mg/kg (Rattus norvegicus [14]): 58% | Activity [15]: Non-Toxic | Activity (Rattus norvegicus [16]): Active | Activity (Rattus norvegicus [17]): Active | Activity [18]: Non-Toxic | Activity (Rattus norvegicus [19]): Active | inhibition in vivo at 50 mg/kg (Rattus norvegicus [20]): 67%

Cc1ccc(-c2cc(C(F)(F)F)nn2-c2ccc(S(N)(=O)=O)cc2)cc1 [CELECOXIB]
inhibition in vivo at 40 mg/kg (Rattus norvegicus [21]): 70% | inhibition in vivo at 40 mg/kg (Rattus norvegicus [22]): 67% | inhibition in vivo at 40 mg/kg (Rattus norvegicus [23]): 68% | inhibition in vivo at 40 mg/kg (Rattus norvegicus [24]): 74% | inhibition in vivo at 40 mg/kg (Rattus norvegicus [25]): 70%

Cc1cccn2c(C(=O)c3sc(N)nc3N(C)C)cnc12
inhibition in vivo at 50 mg/kg (Rattus norvegicus [3]): 54% | inhibition in vivo at 50 mg/kg (Rattus norvegicus [4]): 56% | inhibition in vivo at 50 mg/kg (Rattus norvegicus [10]): 54% | inhibition in vivo at 50 mg/kg (Rattus norvegicus [12]): 81% | inhibition in vivo at 50 mg/kg (Rattus norvegicus [14]): 55% | inhibition in vivo at 50 mg/kg (Rattus norvegicus [20]): 56%

Nc1nc(-c2ccccc2)c(C(=O)c2cnc3ccccn23)s1
inhibition in vivo at 50 mg/kg (Rattus norvegicus [12]): 40%

Cc1ccc2ncc(C(=O)c3sc(N)nc3-c3ccccc3)n2c1
inhibition in vivo at 50 mg/kg (Rattus norvegicus [12]): 77%
